Shown are actives, neighbours in structure and some others; about 1.1% of the full set was active somewhere.
CAL PDZ FP-1 = blocks peptide binding to the human CAL PDZ domain | purified CAL PDZ, TMR-peptide fluorescence polarization, 1 h | inhibition, % at 24.9 µM | 300,000 tested, 0.92% active | AID 602252;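 active means mean inhibition of at least 30% with at least half of replicates also reaching 30%; inconclusive means no clear call, values can overlap the other calls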;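 further: 0% = DMSO neutral control and 100% = excess unlabeled competitor peptide PRC23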
miR-122 sensor = inhibitors of miR-122 in Huh7 cells; Huh7 miR-122 Renilla luciferase sensor, 48 h; neutral wells = 0, positive control = 100; activation (reporter increase), % at 12.5 µM; 340,000 tested, 0.3% active;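 active means mean replicate activation score at least 90 and every replicate individually at or above 90; inconclusive means only one of the two criteria met; inactive means neither criterion met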;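 further: higher luciferase means less miR-122 activity so hits act as miR-122 inhibitors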
CAL PDZ FP-2 = blocks peptide binding to human CAL PDZ domain. purified CAL PDZ, TMR-peptide fluorescence polarization, 1 h. inhibition, % at 20 µM. Q9HD26. 330,000 tested, 0.02% active;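 active means highest replicate inhibition of at least 40%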;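 further: plate controls were DMSO neutral control wells for no effect and unlabeled competitor peptide control wells for full effect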
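System: purified tagged CAL PDZ domain construct (CerCALP). Schedule: 1 h incubation at room temperature before polarization reading. Medium: 25 mM sodium phosphate pH 7.4, 150 mM NaCl, TCEP, IgG, Thesit. Read-out: percent inhibition from loss of millipolarization. Measured by: FP readout, S and P plane fluorescence. Probe or stimulus: fluorescent TMR peptide probe.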
Cneo AK release = causes C. neoformans cell lysis | adenylate kinase release luminescence, 4 h; normalised: neutral wells 0, clomiphene wells 100 | 360,000 tested, 0.2% active | lysis activity, % at 15 µM;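 active means mean lysis activity across replicates of at least 80%, whatever share of replicates individually reach that level; inactive means mean lysis activity below 80%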
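Material: C. neoformans cells; Schedule: 4 h static compound exposure, 37 °C, read 1 h post-reagent; Measured by: adenylate kinase release luminescence; Read-out: signal increase indicating cell lysis; Controls: Clomiphene as positive lysis control.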
PglD DTNB = inhibitors of Campylobacter jejuni PglD acetyltransferase; AID 602405; 360,000 tested, 0.098% active; inhibition, % at 12.5 µM; purified PglD enzyme, DTNB colorimetric CoA detection; in the data active means inhibition above about 16%, passing the limit was not always enough; inconclusive means no clear call, values can overlap the other calls
Active calls of the source: *; ? = inconclusive; / = not tested or not shown; [ ] = remark or other dose.

SMILES	CAL PDZ FP-1	miR-122 sensor	CAL PDZ FP-2	Cneo AK release	PglD DTNB
CCOC(=O)C1(C)NC(c2ccc(OC)cc2OC)C2C(=O)N(c3cccc(OC)c3)C(=O)C21 (stereo unspecified)	-2	3	-3	7	1
Cn1c(N)c(S(=O)(=O)N2CCCC2)c(=O)n(C)c1=O	47*	-5	-1	2	2
COc1ccc(CN(C)C[C@H]2Oc3ccc(NC(=O)NC4CCCCC4)cc3C(=O)N([C@@H](C)CO)C[C@@H]2C)cc1	/	1[16.7 µM]	/	7	0
C[C@H]1CN([C@@H](C)CO)C(=O)c2cc(/C=C/c3ccccc3)cnc2O[C@H]1CN(C)C(=O)c1ccc(F)cc1	/	-5[16.7 µM]	/	-6	1
COc1ccc(OC)c(Nc2cc(C)nc3nc(C)nn23)c1	/	107*	-1	0	0
CCCC#Cc1ccc([C@@H]2[C@@H](C#N)N(S(C)(=O)=O)[C@@H]2CO)cc1	/	/	/	-5	9
O=C(NC(C(=O)c1ccccc1)c1ccccc1)c1ccccc1 (stereo unspecified)	38*	/	0	5	-5
COC(CNS(=O)(=O)c1cc2c3c(c1)CCN3C(=O)CC2)OC	48*	-12	-1	0	-1
C#CCOn1c(-n2nc(C)cc2C)nc2ccccc2c1=O	/	4	-1	-7	1
Cc1c(N(C)S(=O)(=O)c2cc(C(=O)N3CCCC3)ccc2Cl)c(=O)n(-c2ccccc2)n1C	-1	-4	0	3	0
CCOc1cc(N(CC)CC)ccc1/C=C(/C#N)c1nc2ccccc2[nH]1	43*	-19	1	-3	1
CCc1noc(C)c1C(=O)N1CCN(S(=O)(=O)c2ccc(Cl)cc2)CC1	-14	6	0	-1	-6
Cc1ccc(NC(=O)c2cc3cccc([N+](=O)[O-])c3[nH]2)cc1	67*	/	-1	/	/
C[C@H](CO)N1C[C@H](C)[C@@H](CN(C)S(C)(=O)=O)Oc2c(NC(=O)c3cnccn3)cccc2C1=O	/	-7[16.7 µM]	/	-2	-4
O=C1C=C(c2ccccc2)OC2(CCCC2)O1	-1	-7	1	-1	0
Cc1noc(C)c1NC(=O)Nc1cccc2c1O[C@@H](CN(C)CC1CCCCC1)[C@H](C)CN([C@H](C)CO)C2=O	/	21[16.7 µM]	/	6	5
Cc1ccc(NC(=O)CSc2nc3nc(C)cc(C)c3c(=O)[nH]2)cc1	37*	1	/	0	1
CCNc1ccc2noc3c2c1C(=O)c1ccccc1-3	18	/	44*	/	/
CO[C@H]1CN(C)C(=O)c2ccc(NC(C)=O)cc2OC[C@H](C)N(C(=O)c2ccncc2)C[C@@H]1C	/	27[16.7 µM]	/	82*	6
CCCC#Cc1cnc2c(c1)C(=O)N([C@@H](C)CO)C[C@H](C)[C@H](CN(C)C(=O)Nc1cccc(F)c1)O2	/	88[16.7 µM]	/	88*	-1
CCN(C(=O)c1ccc(=O)n(C)n1)c1c(N)n(Cc2ccccc2)c(=O)[nH]c1=O	38*	-2	1	-1	1
COC(=O)C(NC(=O)c1ccco1)(Nc1cc(C)ccn1)C(F)(F)F (stereo unspecified)	1	-2	-3	0	-3
COC(=O)C1=C(C)N(Cc2ccccc2)C(=S)N[C@H]1c1cccc(F)c1	-3	/	0	180*	-3
Cc1noc(C)c1S(=O)(=O)N(C)C[C@@H]1Oc2c(NC(=O)c3cnccn3)cccc2C(=O)N([C@@H](C)CO)C[C@@H]1C	/	166*[16.7 µM]	/	114*	4
Fc1cccc2sc(N3CCCCC3)nc12	37*	-6	-1	0	1
SMILES	CAL PDZ FP-1	miR-122 sensor	CAL PDZ FP-2	Cneo AK release	PglD DTNB
COCCCNC(=O)/C(C#N)=C/c1c(N2CCN(c3ccccc3)CC2)nc2ccccn2c1=O	0	1	0	-4	-10
C[C@@H]1CN([C@H](C)CO)C(=O)Cc2cc(NC(=O)CCN3CCOCC3)ccc2O[C@H]1CN(C)Cc1ccc2c(c1)OCO2	/	31[16.7 µM]	/	52	6
CCC(CC)C(=O)NCCc1ccc(OC)c(OC)c1	60*	1	0	1	-2
O=C(Nc1ccccc1)c1cccc(NC(=O)c2ccco2)c1	-8	-2	-2	-6	-2
CC(C)CC#Cc1cnc2c(c1)C(=O)N([C@H](C)CO)C[C@H](C)[C@H](CN(C)C(=O)c1cccnc1)O2	/	18[16.7 µM]	/	82*	1
CCC(=O)N1[C@H](CO)[C@H](c2ccccc2)[C@H]1CN(CC)C(=O)c1cccc(F)c1	/	17[16.7 µM]	/	96*	24
CCCC[C@@H]1CNC(=S)N1CCc1cccc(F)c1	-1	76	0	16	4
CC(C)C#Cc1ccc2c(c1)O[C@H](CN(C)C(=O)c1cccnc1)[C@H](C)CN([C@@H](C)CO)S2(=O)=O	/	-25[16.7 µM]	/	-3	2
C[C@H]1CN([C@@H](C)CO)C(=O)c2cc(NC(=O)Cc3ccccc3)ccc2O[C@H]1CN(C)C	/	-8[16.7 µM]	/	-1	4
CC(C)NC(=O)Nc1ccc2c(c1)C(=O)N([C@@H](C)CO)C[C@@H](C)[C@H](CN(C)Cc1ccncc1)OCCCC[C@@H](C)O2	/	-1[16.7 µM]	/	111*	0
O=C(C[C@H]1C[C@H]2c3cc(NC(=O)C4CCC4)ccc3O[C@H]2[C@@H](CO)O1)NCC(F)(F)F	/	3[16.7 µM]	/	-7	1
O=S(=O)(NCc1ccccc1)c1ccc2ccccc2c1	-5	/	/	1	4
Cn1cc(C(=O)C(=O)N2CCCc3ccccc32)c2ccccc21	34*	/	-4	0	4
COCCNC(=O)C(=O)NCCN1CCNCC1	88*	/	0	/	/
Cc1cc(C)nc(CCNC(=O)CC2C(=O)NCCN2Cc2ccc(F)cc2Cl)n1 (stereo unspecified)	60*	2	0	1	-3
COCC(=O)N(C)C[C@@H]1Oc2ncc(-c3ccccc3OC)cc2C(=O)N([C@H](C)CO)C[C@@H]1C	/	29[16.7 µM]	/	-1	3
Cc1nn(Cc2ccccc2)c(Cl)c1C(=O)NCc1ccco1	59*	1	-1	-1	3
CC(=O)Nc1cc(S(=O)(=O)Nc2ccc(C)cc2)c(C)cc1C	2	129*	-2	-2	-1
CCC(C)(C(=O)NC1CCCCC1)N(C)C(=O)c1ccccn1 (stereo unspecified)	53*	2	0	7	-2
COc1ccc(CC(=O)Nc2c(C(=O)N3CCN(c4ncccn4)CC3)oc3ccccc23)cc1OC	-4	17	-2	0	-1
Cc1ccccc1-c1nc(-c2ccc(Br)o2)no1	-5	4	0	0	-1
CCc1ccccc1NC(=O)CC1SCCNC1=O (stereo unspecified)	32*	/	-1	/	/
C[C@@H]1CN([C@H](C)CO)C(=O)c2cc(C3=CCCC3)cnc2O[C@@H]1CN(C)C(=O)C1CCC1	/	1[16.7 µM]	/	1	1
O=C(Nc1ccc(C(F)(F)F)cc1Cl)c1ccc(Cn2cc(Br)cn2)o1	-3	2	-2	1	4
O=C(c1cccc(Cl)c1)N1CCC(C(=O)N2CCN(Cc3ccccc3)CC2)CC1	45*	0	0	1	-2
CO[C@@H]1CN(C)C(=O)c2ccc(NC(=O)Nc3ccccc3F)cc2OC[C@@H](C)N(Cc2ccccc2F)C[C@H]1C	/	/	/	1	4
C[C@@H]1CN([C@H](C)CO)C(=O)Cc2cc(NC(=O)Nc3ccc4c(c3)OCO4)ccc2O[C@@H]1CN(C)C(=O)Nc1cccc2ccccc12	/	129*[16.7 µM]	/	0	0
Cc1ccc(C(=O)Nc2cccc(C(=O)N/N=C/c3ccc(F)cc3)c2)cc1	75*	/	-2	-3	-6

Screens as filed in PubChem BioAssay.
